Molecules are shown by their SMILES.

Here are results for one molecule from ChEMBL document CHEMBL3526015, “Metabolism of the c-Fos/activator protein-1 inhibitor T-5224 by multiple human UDP-glucuronosyltransferase isoforms” (Drug Metab Dispos, 2011).

Series [1] addresses T1, Cytochrome P450 2C8 (Homo sapiens, UniProt P10632).
T1 sequence (P10632 whole entry): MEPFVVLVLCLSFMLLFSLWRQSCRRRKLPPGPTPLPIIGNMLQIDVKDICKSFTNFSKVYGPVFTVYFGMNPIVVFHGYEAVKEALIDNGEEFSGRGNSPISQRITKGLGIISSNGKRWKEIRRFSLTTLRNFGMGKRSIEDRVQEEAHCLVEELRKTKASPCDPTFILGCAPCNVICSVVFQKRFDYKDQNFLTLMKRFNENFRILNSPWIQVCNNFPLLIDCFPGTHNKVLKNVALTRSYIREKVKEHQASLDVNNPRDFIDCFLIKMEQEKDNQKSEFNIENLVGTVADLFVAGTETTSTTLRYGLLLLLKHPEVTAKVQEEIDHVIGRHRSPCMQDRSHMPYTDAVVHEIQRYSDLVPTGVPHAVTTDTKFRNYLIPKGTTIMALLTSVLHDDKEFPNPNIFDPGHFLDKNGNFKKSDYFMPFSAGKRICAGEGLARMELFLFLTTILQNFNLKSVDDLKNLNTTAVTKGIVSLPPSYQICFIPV
The series is described as follows: Drug metabolism assessed as human CYP2C8-mediated metabolite formation at 2 uM after 30 mins by HPLC method. The class given is ADME. The conditions noted are these: recombinant enzyme, 0.5 h. The essentials: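 Each recombinant human P450 was used at 50 pmol/mL with an NADPH-generating system and 2 μM 14C-T-5224 (0.5% DMSO final). Buffer was 100 mM Tris-HCl pH 7.5, except 100 mM potassium phosphate pH 7.4 for CYP2A6 and CYP2C9*1. Incubation ran 30 min at 37°C and was stopped with acetonitrile/methanol. Radioactive metabolite peaks were detected by C18 HPLC.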

The nature of series [2]: Drug metabolism in human intestinal microsomes assessed as T-5224 acyl O-glucuronide formation per mg protein after 10 to 60 mins by HPLC method. The class given is ADME, Intestine, Microsome. In short, it runs like this:
(§1)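 Pooled liver microsomes (0.5 mg/mL) were incubated 10 min. Pooled intestinal microsomes (0.25 mg/mL) ran 10 min at T-5224 10–50 μM and 20 min at 1–5 μM. Buffer was 50 mM Tris-HCl pH 7.5 with 8 mM MgCl2, alamethicin and 2 mM UDPGA, at 37°C, in triplicate. Glucuronides G2/G3 were read by HPLC at 290 nm and fitted for Vmax/Km.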

In series [3] the test system is Liver microsome. The series is described as follows: Drug metabolism in human liver microsomes assessed as T-5224 acyl O-glucuronide formation at 10 uM after 10 mins in presence of beta-estradiol by HPLC method. The class given is ADME. The essentials: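 Pooled human liver microsomes or recombinant UGT1A1 were incubated with 10 μM T-5224, 2 mM UDPGA and β-estradiol at 0–500 μM (2% DMSO), in Tris-HCl/MgCl2/alamethicin buffer. Incubation was 10 min (liver microsomes) or 60 min (UGT1A1) at 37°C. G2/G3 were read by HPLC at 290 nm, as mean ± SD, n = 3.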

In series [4] the target is T2, UDP-glucuronosyltransferase 1A8 (Homo sapiens, UniProt Q9HAW9).
T2 sequence (Q9HAW9 whole entry): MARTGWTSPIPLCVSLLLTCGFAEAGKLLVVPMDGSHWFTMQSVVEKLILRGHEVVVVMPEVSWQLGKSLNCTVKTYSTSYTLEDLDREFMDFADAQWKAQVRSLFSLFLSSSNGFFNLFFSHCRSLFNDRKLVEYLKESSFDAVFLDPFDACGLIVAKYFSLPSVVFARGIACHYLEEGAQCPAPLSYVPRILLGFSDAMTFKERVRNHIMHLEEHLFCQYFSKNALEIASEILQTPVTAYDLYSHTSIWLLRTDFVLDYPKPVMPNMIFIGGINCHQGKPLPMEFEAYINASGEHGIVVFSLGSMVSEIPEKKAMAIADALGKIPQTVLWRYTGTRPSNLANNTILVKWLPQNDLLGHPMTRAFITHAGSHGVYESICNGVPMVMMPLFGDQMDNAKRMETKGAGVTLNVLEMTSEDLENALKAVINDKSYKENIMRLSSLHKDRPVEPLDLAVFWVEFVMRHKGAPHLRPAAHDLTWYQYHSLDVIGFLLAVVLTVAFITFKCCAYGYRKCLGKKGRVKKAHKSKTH
The experiment in a line: Substrate inhibition of human UGT1A8-mediated T-5224 hydroxyl O-glucuronide formation after 10 to 60 mins in presence of UDP-glucuronic acid by HPLC method. The class given is ADME. In short, it runs like this: (§2)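 Recombinant human UGT1A1, UGT1A3 or UGT1A8 from baculovirus-infected insect cells (0.1 mg protein/mL) in 50 mM Tris-HCl pH 7.5, 8 mM MgCl2, alamethicin, 2% DMSO. T-5224 at 1–50 μM with 2 mM UDPGA for 60 min at 37°C. HPLC with UV at 290 nm. Triplicates fitted to a substrate-inhibition model. kcat uses UGT content quantified by immunoblot against recombinant UGT1A1/UGT2B4 standards.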

The target of series [5] is T3, UDP-glucuronosyltransferase 1A1 (Homo sapiens, UniProt P22309).
T3 sequence (P22309 whole entry): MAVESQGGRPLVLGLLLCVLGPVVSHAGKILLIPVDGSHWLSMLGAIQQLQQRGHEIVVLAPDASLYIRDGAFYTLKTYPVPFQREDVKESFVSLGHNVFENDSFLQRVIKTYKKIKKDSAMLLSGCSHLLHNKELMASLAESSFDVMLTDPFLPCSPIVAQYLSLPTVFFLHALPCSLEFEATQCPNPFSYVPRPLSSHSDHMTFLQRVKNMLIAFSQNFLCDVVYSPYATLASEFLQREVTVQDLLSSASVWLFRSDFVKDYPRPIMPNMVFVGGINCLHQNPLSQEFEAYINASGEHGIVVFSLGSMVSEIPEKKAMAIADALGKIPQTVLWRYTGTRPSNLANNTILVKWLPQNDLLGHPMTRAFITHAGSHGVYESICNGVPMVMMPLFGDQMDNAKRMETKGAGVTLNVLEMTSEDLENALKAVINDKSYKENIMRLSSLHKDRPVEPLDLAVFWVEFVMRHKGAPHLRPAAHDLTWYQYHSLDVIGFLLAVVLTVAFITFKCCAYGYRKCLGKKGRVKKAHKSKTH
The experiment in a line: Drug metabolism assessed as human UGT1A1-mediated T-5224 acyl O-glucuronide formation at 5 to 50 uM after 60 mins in presence of UDP-glucuronic acid by HPLC method. The class given is ADME. The conditions noted are these: recombinant enzyme, 1 h.

A short description of series [6]: Drug metabolism in human intestinal microsomes assessed as T-5224 hydroxyl O-glucuronide formation per mg protein after 10 to 60 mins by HPLC method. The class given is ADME, Intestine, Microsome. The essentials: as §1
For series [7], the target named is T3, UDP-glucuronosyltransferase 1A1. The experiment in a line: Substrate inhibition of human UGT1A1-mediated T-5224 acyl O-glucuronide formation after 10 to 60 mins in presence of UDP-glucuronic acid by HPLC method. The class given is ADME. The essentials:
as §2

In series [8] the test system is Liver microsome. The series is described as follows: Drug metabolism in human liver microsomes assessed as T-5224 acyl O-glucuronide formation after 10 to 60 mins by HPLC method. The class given is ADME. The essentials:
as §1

Series [9] is described as follows: Drug metabolism in human intestinal microsomes assessed as T-5224 hydroxyl O-glucuronide formation after 10 to 60 mins by HPLC method. The class given is ADME, Intestine, Microsome. The essentials:
as §1

One may read the Vmax as the rate approached at saturating substrate. Usually Km stands for the concentration of substrate that gives half-maximal velocity. For `O=C(O)CCc1cc(C(=O)c2ccc(OC3CCCC3)cc2O)ccc1OCc1ccc2c(O)noc2c1`, the Drug metabolism entry in series [1] is “metabolite_not_detected”; in series [3], “metabolite_not_detected”; in series [5], “metabolite_detected”. Moreover, the values for the Vmax in series [2] and in series [6] were 241 pmol/min and 106 pmol/min, respectively. Further, the Ki came out at 3640 nM in [4] and 1540 nM in series [7]. Also, the Michaelis constant (Km) turned out to be 4.93 µM in series [8] and 3.06 µM in [9].
